Screening results deposited in PubChem by Broad Institute.
Rows were chosen to be rich in hits. Some 3% of all compounds tested hit in one or more screens of this group.
CaV13 FRET inh – Disruptors of the CACNA1D IQ motif to Ca2+-dependent inactivation inhibitor domain association, primary screening, Förster resonance energy transfer in intact living …; HEK cells, CFP/YFP FRET ICDI-IQ, plate reader, 10 min; percent FRET-ratio fall versus neutral wells; inhibition, % at 12.3 µM; 340,000 tested, 0.098% active;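 active means mean replicate inhibition of at least 30% and at least 1% of replicates passing that level; inconclusive means only one of the two criteria is met; inactive means neither criterion is met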
N-glyco inh – increase of ERlucT glycosylation luciferase signal, primary screen, N-linked glycosylation inhibitor project, D54 ERlucT cells, luminescence, set 2 | D54 ERlucT glycosylation luciferase reporter, 24 h; percent of 100 nM tunicamycin response | reporter increase, % at 12.5 µM | 360,000 tested, 0.23% active | AID 588692, 2011;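 active means mean luciferase reporter signal, scaled so untreated is 0 and the glycosylation-blocking control 100, at or above a set limit in every replicate; inconclusive means mean reaches the limit but not every replicate does; inactive means mean below the limit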;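 further: luciferase carries N-glycosylation sites so blocking glycosylation raises the light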
T cruzi inh – inhibitors of intracellular T. cruzi growth, primary screen, luminescence, NIH3T3 host cells | AID 1885, 2009 | 300,000 tested, 1.4% active | inhibition, % (no concentration beside the values) | T. cruzi beta-gal in NIH3T3, 90 h;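 active means mean inhibition across valid replicates above about 55%, limit read from the data; inconclusive means mean below that limit but half or more replicates reach it; inactive means mean below it, under half of replicates reach it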;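 further: signal also drops with host cell toxicity which is not excluded here; higher percent means less beta-gal luminescence so fewer parasites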
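Material: NIH/3T3 host cells with β-galactosidase reporter T. cruzi; Input: 5,000 host fibroblasts per well; Medium: DMEM, 2% fetal bovine serum; Compound: 50 nL DMSO compound solution per well; Schedule: 3 h host attachment, then at least 90 h co-culture; Detection: luminescent β-galactosidase signal after 60 min lysis.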
PvdQ acylase – P. aeruginosa PvdQ acylase inhibitors, primary screen, biochemical, fluorescence, plate reader and imaging, single point | PvdQ acylase [Pseudomonas aeruginosa LESB58] | 340,000 tested, 0.063% active | purified PvdQ acylase | inhibition, % at 10 µM; in the data active means inhibition above about 30%, passing the limit was not always enough; inconclusive means no clear call, values can overlap the other calls
HSF1 activator – HSF-1 activators, primary screen, NIH3T3-HGL cells, MG132 stress, luminescence, single point. NIH3T3-HGL HSF-1 luciferase reporter, 8 h; 100% = twice DMSO control signal. activation, % at 9 µM. AID 504408, 2011. 300,000 tested, 1.7% active;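 active means mean replicate activation of at least 50% with a set share of replicates each reaching 50%; inconclusive means only one of those two conditions met; inactive means mean below 50% and too few replicates reaching it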
PfHsp90 set2 – growth inhibition of PfHsp90-expressing yeast, primary screen, antimalarial PfHsp90 inhibitor project, S. cerevisiae, BacTiter-Glo luminescence, single point, set 2; inhibition, % at 9.4 µM; AID 504621, 2011; BacTiter-Glo ATP, 48 h; yeast lacking PDR1 and PDR3 efflux regulators; 310,000 tested, 0.32% active;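 active means every replicate shows inhibition above about 80%, whatever the replicate mean, limit read from the data; inconclusive means mean inhibition reaches the set limit but some replicate falls short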
Numbers stand for hits; – = inactive; ? = inconclusive; · = no result given; + = active, no number.

SMILES	CaV13 FRET inh	N-glyco inh	T cruzi inh	PvdQ acylase	HSF1 activator	PfHsp90 set2
CCc1ccc(/C=C2\SC(=S)N(CCCC(=O)Nc3ccccn3)C2=O)cc1	·	–	62.0	–	–	–
CN1CCN(c2ccc(NC(=O)c3ccc(Br)o3)cc2)CC1	–	–	–	–	–	–
CC(=O)Nc1ccc(C(=O)OCc2ccc(Cl)c(Cl)c2)cc1	–	–	–	–	56.9	–
O=C(NCc1cccnc1)C(=O)NCC(c1ccco1)N1CCN(c2ccccc2)CC1 (stereo not given)	–	–	–	–	80	–
CCCC(=O)NC(c1ccc(OC)cc1)c1ccc2cccnc2c1O (stereo not given)	–	–	74.4	–	–	·
O=C(NCc1cccnc1)C(=O)NCC(c1ccco1)N1CCOCC1 (stereo not given)	–	–	–	–	–	–
O=S(=O)(Cc1cc(-c2ccccc2Cl)no1)c1ccccc1	–	–	–	–	72	–
Clc1ccc(OCc2nnc(-c3ccccc3Br)o2)c(Cl)c1	–	–	–	–	61	–
Cc1nn(Cc2c(Cl)cccc2Cl)c(C)c1NC(=O)c1cc(C(C)C)on1	–	64	–	–	–	–
C[C@@H](CO)NC(=O)c1[nH]cnc1C(=O)Nc1ccccc1	–	·	·	·	·	·
Cc1ccc(Sc2cc(NCCCO)c([N+](=O)[O-])c3nonc23)cc1	–	–	56	–	–	–
CCOc1cc2[nH]c(=S)n(CCCC(=O)NCc3ccco3)c(=O)c2cc1OCC	–	–	–	–	–	–
Cc1cccc(NC(=O)N(Cc2nc3ccccc3c(=O)[nH]2)C2CCCC2)c1	·	–	–	–	–	–
CC(=O)n1cc([C@H]2C=C(C(=O)N3CCN(Cc4ccc5c(c4)OCO5)CC3)O[C@@H](OCc3ccc(CO)cc3)C2)c2ccccc21	–	–	56	–	–	–
O=C(CN1c2ccccc2Sc2ccccc21)N/N=C/c1ccc(Cl)cc1	–	–	·	–	61.3	–
Cc1ccc(N=c2oc3cc(O)ccc3cc2C(N)=O)cc1	–	–	60	–	–	–
Cc1ccc(-c2c[n+](CC(=O)Nc3c(C)cccc3C)c3n2CCC3)cc1	–	–	–	·	–	·
CCOC(=O)Cn1c(S(=O)(=O)Cc2ccc(F)cc2)nc(-c2ccccc2)c1-c1ccccc1	–	–	–	–	88.9	–
CCN(CC)Cc1c(O)ccc2c1O/C(=C\C=C\c1ccccc1)C2=O	–	–	60	–	116	–
CCNC(=O)c1ccc(CSc2ccc(Cl)cc2)cc1	–	–	–	–	–	–
CCc1ccc(NC(=O)c2cnc(N3CCN(c4ccccn4)CC3)c3ccccc23)cc1	–	–	60	–	·	–
CCOC(=O)Cc1csc(SCC(=O)Nc2cccc(Cl)c2)n1	·	–	–	–	58.3	–
CCc1ccc(-c2cc(C(=O)Nc3c(C)n(C)n(-c4ccccc4)c3=O)c3ccccc3n2)s1	–	–	–	–	–	–
COc1ccc(NC(=O)NCCC2=CCCCC2)cc1	–	–	–	–	72.1	–
CCCC(=O)Nc1nc(-c2ccc3c(c2)CCN3S(C)(=O)=O)cs1	·	–	–	–	–	–
O=C(CCn1c(=S)oc2ccccc21)N1CCCCC1	–	–	–	–	54	–
CCC1(c2ccc(Cl)cc2)NC(=S)N(c2ccccc2)N1 (stereo not given)	–	–	–	–	69.7	–
CCOC(=O)[C@]12CCCC=C1N(CCC1=CCCCC1)C(=O)[C@H](CC(=O)NCCCN1CCCC1=O)C2	–	·	·	·	·	·
COC(=O)[C@H](N[C@H](/C=C/c1ccccc1)[C@@H](O)Cc1ccccc1)c1ccccc1	–	·	·	·	·	·
